ChEMBL document CHEMBL3997800, “Discovery of Multitarget Agents Active as Broad-Spectrum Antivirals and Correctors of Cystic Fibrosis Transmembrane Conductance Regulator for Associated Pulmonary Diseases” (J Med Chem, 2017)
The source made the active and inactive calls. The rule behind the calls is not given here.

Tests used:
[1] = target: PI3-kinase p110-alpha/p85-alpha (Homo sapiens) (UniProt P27986+P42336); test: Inhibition of full length recombinant human N-terminal His6-tagged PI3Kalpha (1 to 1068 residues)/full length human N-terminal myc-tagged P85alpha (1 to 724 residues) expressed in Sf9 insect cells assessed as residual activity at 100 uM using PI : PS as substrate in presence of [gamma-33P]-ATP by scintillation counting method relative to control
[2] = Inhibition of full length recombinant His6-tagged PI4K3alpha (unknown origin) expressed in Sf9 insect cells assessed as residual activity at 100 uM using PI : PS as substrate in presence of [gamma-33P]-ATP by scintillation counting method relative to control; conditions: Homo sapiens
[3] = target: Proto-oncogene tyrosine-protein kinase Src (Homo sapiens) (UniProt P12931); test: Inhibition of full-length recombinant human N-terminal GST-tagged SRC expressed in Escherichia coli assessed as residual activity at 100 uM using KVEKIGEGTYGVVYK-amide as substrate by ADP-Glo bioluminescence assay relative to control relative to control
How it was run: (§1)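 Kinase reactions followed manufacturer's instructions with 10-50 ng enzyme, in 10 µL for 10 min at 30 °C; NP-40 or BSA added for some kinases. Compound at 100 µM. Residual activity is the mean of two independent replicates.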

[4] = target: Serine/threonine-protein kinase pim-1 (Homo sapiens) (UniProt P11309); test: Inhibition of recombinant human N-terminal GST-tagged pim1 expressed in baculovirus infected sf9 cells assessed as residual activity using KRRRLASLR as substrate at 100 uM by ADP-Glo bioluminescence assay relative to control relative to control; how it was run: as §1
[5] = Selectivity index, ratio of CC50 for human RD cells to EC50 for Enterovirus 71; assay type: toxicity; conditions: read-out: Ratio CC50/EC50
How it was run: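 SI is CC50/EC50. CC50 is from the MTS assay on uninfected RD cells and EC50 from the EV71 CPE-reduction assay, both medians of three dose-response curves run in parallel.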

rhinovirus B14 = test: Antiviral activity against Rhinovirus 14 after 2 to 3 days by cell based MTS assay; assay type: functional; conditions: Rhinovirus B; read-out: EC50
[6] = Cytotoxicity against human RD cells assessed as change in cell morphology by microscopic method; assay type: cell-based
How it was run: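 Uninfected, compound-treated RD cells were inspected by microscope. CC50 was taken from microscopically detectable alteration of cell morphology.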

[7] = target: CDK6/cyclin D1 (Homo sapiens) (UniProt P24385+Q00534); test: Inhibition of CDK6/cyclin D1 (unknown origin) assessed as residual activity at 100 uM by ADP-Glo bioluminescence assay relative to control relative to control; assay type: protein-complex assay; how it was run: as §1
[8] = target: CDK9/cyclin T1 (Homo sapiens) (UniProt O60563+P50750); test: Inhibition of CDK9/cyclin T1 (unknown origin) assessed as residual activity at 100 uM by ADP-Glo bioluminescence assay relative to control relative to control; assay type: protein-complex assay; how it was run: as §1
Enterovirus A71 [9] = test: Antiviral activity against Enterovirus 71 TW/1956/05 clinical isolates incubated for 2 to 3 days; assay type: functional; conditions: Enterovirus A
[10] = tested on: Cystic fibrosis transmembrane conductance regulator (Homo sapiens), P13569 [F508del]; test: Corrector activity at CFTR F508 deletion mutant (unknown origin) expressed in HEK293 cells assessed as increase in steady-state level of F508 deletion mutant at plasma membrane at 10 uM preincubated for 24 hrs followed by compound washout by pHTomato dye based fluorescence imaging method; assay type: cell-based
How it was run: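 HEK293 cells were transiently transfected (Lipofectamine 2000) with F508del-CFTR-pHTomato plus co-expressed soluble eGFP, then kept 24 h at 37 °C. Next, 24 h at 30 °C with 10 μM drug. Imaging in pH 7.4 HEPES buffer, then extracellular pH shifted to ~6.5 (MES) and ~8.8 (Tris). The eGFP-normalized fluorescence rise (ΔF) estimates membrane CFTR.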

Enterovirus A71 [11] = test: Antiviral activity against Enterovirus 71 H08300 461#812 clinical isolates incubated for 2 to 3 days; assay type: functional; conditions: Enterovirus A
[12] = target: Receptor-type tyrosine-protein kinase FLT3 (Homo sapiens) (UniProt P36888); test: Inhibition of recombinant human N-terminal GST-tagged FLT3 (571 to 993 residues) expressed in baculovirus infected sf9 cells assessed as residual activity using myelin basic protein as substrate at 100 uM by ADP-Glo bioluminescence assay relative to control relative to control; how it was run: as §1
Enterovirus A71 [13] = test: Antiviral activity against Enterovirus 71 infected in RD cells assessed as reduction in virus-induced cytopathic effect incubated for 2 to 3 days; assay type: functional, cell-based; conditions: Enterovirus A, RD; read-out: EC50
How it was run: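 RD cells seeded at 20 000/well in MEM with 2% FCS and infected with EV71. Three 8-step 1:5 dilution series from 100 μM. Incubated 2-3 days until maximal CPE, then scored for CPE reduction. EC50 is the median of three dose-response curves.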

Poliovirus 1 = test: Antiviral activity against Poliovirus 1 after 2 to 3 days by cell based MTS assay; assay type: functional; conditions: Enterovirus C
How it was run: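 Vero cells seeded at 20 000/well in MEM with 2% FCS. Three 8-step 1:5 dilution series from 100 μM, then virus, then cells; 2–3 days until maximal CPE. Read-out: 5% MTS for 1.5 h at 37°C, absorbance at 498 nm, expressed as % of untreated controls. EC50 taken as the median of 3 dose-response curves.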

Enterovirus A71 [14] = test: Antiviral activity against Enterovirus 71 TW/70902/08 clinical isolates incubated for 2 to 3 days; assay type: functional; conditions: Enterovirus A
[15] = target: Dual specificity tyrosine-phosphorylation-regulated kinase 1A (Homo sapiens) (UniProt Q13627); test: Inhibition of human DYRK1A assessed as residual activity at 100 uM by ADP-Glo bioluminescence assay relative to control relative to control; how it was run: as §1
[16] = target: CDK2/Cyclin A2 (Homo sapiens) (UniProt P24941+P20248); test: Inhibition of full-length recombinant human N-terminal GST-tagged CDK2/cyclin A2 expressed in baculovirus infected sf9 cells assessed as residual activity at 100 uM using histone H1 as substrate by ADP-Glo bioluminescence assay relative to control relative to control; how it was run: as §1
[17] = Inhibition of full length recombinant His6-tagged PI4K3beta (unknown origin) expressed in Sf9 insect cells using PI : PS as substrate in presence of [gamma-33P]-ATP by scintillation counting method; parameters: species or system Homo sapiens; conditions: read-out: IC50
[18] = target: Tyrosine-protein kinase HCK (Homo sapiens) (UniProt P08631); test: Inhibition of full-length recombinant human HCK assessed as residual activity at 100 uM using poly(Glu,Tyr)4:1 as substrate by ADP-Glo bioluminescence assay relative to control relative to control; how it was run: as §1
[19] = target: CDK9/Cyclin K (Homo sapiens) (UniProt P50750+O75909); test: Inhibition of full-length recombinant human N-terminal GST-tagged CDK9/cyclin K expressed in baculovirus infected sf9 cells assessed as residual activity at 100 uM using KTFCGTPEYLAPEVRREPRILSEEEQEMFRDFDYIADWC as substrate by ADP-Glo bioluminescence assay relative to control relative to control; how it was run: as §1
Echovirus E11 = test: Antiviral activity against Echovirus 11 after 2 to 3 days; assay type: functional; conditions: Enterovirus B

Sequence of Cystic fibrosis transmembrane conductance regulator (Homo sapiens), P13569 [F508del] (P13569 as listed by the source): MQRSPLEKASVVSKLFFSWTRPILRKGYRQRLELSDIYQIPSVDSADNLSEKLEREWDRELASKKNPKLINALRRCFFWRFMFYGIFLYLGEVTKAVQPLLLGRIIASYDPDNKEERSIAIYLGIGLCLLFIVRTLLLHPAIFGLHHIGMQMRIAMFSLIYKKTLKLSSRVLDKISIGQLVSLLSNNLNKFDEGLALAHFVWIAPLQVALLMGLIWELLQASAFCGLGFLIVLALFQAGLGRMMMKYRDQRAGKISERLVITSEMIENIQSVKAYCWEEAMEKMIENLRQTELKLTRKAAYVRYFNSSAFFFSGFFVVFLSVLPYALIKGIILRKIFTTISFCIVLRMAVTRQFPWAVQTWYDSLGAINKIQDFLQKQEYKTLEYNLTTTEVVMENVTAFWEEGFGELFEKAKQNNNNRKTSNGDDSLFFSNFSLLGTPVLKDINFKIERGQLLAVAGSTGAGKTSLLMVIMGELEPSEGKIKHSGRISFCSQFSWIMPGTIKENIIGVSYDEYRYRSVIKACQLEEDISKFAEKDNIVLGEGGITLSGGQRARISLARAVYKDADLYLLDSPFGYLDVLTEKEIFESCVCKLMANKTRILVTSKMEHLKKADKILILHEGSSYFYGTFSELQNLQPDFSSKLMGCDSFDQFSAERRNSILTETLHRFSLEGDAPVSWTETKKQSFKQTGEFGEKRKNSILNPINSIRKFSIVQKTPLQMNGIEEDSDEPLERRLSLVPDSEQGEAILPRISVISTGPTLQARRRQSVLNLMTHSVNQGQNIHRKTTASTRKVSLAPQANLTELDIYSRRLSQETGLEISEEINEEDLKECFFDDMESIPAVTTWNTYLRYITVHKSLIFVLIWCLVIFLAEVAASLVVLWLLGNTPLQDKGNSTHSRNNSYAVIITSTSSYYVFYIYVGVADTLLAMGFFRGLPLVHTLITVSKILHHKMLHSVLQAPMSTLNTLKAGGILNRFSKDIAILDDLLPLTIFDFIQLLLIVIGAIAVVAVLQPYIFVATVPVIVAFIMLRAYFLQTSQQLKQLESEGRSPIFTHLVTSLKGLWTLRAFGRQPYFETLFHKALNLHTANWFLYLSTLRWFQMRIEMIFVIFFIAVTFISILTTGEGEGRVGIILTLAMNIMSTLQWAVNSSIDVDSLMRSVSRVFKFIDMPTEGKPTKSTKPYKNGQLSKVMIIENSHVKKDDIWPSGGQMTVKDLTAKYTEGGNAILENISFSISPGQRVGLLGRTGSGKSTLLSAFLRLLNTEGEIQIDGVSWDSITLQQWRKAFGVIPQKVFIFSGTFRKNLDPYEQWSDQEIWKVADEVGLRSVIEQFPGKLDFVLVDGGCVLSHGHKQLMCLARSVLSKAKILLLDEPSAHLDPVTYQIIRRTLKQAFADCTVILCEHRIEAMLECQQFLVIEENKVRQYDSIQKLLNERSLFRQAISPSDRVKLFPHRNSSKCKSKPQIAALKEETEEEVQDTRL
Sequence of Tyrosine-protein kinase HCK (Homo sapiens) (P08631 2-526 limits assumed): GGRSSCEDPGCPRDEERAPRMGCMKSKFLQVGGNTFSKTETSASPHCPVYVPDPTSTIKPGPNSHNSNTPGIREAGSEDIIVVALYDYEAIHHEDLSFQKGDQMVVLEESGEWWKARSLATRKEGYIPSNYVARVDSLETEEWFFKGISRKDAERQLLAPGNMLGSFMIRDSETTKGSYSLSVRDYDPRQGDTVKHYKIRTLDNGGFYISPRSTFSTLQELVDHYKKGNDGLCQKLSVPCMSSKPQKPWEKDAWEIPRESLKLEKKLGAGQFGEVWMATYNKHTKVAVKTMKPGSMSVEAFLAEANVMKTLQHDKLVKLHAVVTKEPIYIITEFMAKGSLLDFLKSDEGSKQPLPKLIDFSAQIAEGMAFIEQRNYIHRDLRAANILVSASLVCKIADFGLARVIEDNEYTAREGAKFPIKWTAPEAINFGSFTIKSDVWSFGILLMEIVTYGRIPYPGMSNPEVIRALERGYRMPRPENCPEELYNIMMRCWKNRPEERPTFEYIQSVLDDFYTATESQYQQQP
Sequence of Receptor-type tyrosine-protein kinase FLT3 (Homo sapiens) (P36888 whole entry, the tested form may be a part): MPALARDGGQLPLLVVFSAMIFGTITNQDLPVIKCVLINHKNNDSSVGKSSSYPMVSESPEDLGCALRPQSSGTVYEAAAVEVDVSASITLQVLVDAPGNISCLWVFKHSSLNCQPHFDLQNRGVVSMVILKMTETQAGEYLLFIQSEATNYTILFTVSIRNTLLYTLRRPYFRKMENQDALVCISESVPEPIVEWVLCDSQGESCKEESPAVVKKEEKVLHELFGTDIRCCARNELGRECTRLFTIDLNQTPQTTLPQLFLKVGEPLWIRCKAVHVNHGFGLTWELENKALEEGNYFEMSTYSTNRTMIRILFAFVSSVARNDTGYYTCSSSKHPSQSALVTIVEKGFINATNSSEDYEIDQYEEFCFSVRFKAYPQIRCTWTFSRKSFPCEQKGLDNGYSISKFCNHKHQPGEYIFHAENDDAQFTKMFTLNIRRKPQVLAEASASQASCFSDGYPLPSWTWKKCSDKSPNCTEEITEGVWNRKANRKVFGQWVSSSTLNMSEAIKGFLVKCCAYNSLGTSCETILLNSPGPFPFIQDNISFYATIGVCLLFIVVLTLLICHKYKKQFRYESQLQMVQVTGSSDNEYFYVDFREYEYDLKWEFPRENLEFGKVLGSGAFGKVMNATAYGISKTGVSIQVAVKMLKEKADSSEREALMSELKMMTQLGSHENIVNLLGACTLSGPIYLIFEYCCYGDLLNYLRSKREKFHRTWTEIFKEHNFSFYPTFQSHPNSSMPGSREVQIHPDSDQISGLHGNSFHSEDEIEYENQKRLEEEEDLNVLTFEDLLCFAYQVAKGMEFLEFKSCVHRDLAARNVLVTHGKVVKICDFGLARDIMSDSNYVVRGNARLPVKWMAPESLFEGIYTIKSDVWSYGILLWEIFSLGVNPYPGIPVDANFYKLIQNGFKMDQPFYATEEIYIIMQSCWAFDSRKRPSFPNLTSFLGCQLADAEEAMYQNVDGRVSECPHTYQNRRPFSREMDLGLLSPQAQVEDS
Sequence of Serine/threonine-protein kinase pim-1 (Homo sapiens) (P11309 whole entry, looked up): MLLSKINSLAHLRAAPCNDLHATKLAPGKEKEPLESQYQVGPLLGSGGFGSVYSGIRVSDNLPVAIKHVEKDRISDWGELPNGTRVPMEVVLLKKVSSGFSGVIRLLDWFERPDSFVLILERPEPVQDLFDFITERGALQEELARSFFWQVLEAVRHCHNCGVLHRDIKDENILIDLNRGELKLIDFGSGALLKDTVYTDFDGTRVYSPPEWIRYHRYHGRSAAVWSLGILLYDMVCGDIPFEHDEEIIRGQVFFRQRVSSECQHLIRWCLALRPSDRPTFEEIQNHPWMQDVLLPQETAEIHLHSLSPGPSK
Sequence of Proto-oncogene tyrosine-protein kinase Src (Homo sapiens) (P12931 2-536 limits assumed): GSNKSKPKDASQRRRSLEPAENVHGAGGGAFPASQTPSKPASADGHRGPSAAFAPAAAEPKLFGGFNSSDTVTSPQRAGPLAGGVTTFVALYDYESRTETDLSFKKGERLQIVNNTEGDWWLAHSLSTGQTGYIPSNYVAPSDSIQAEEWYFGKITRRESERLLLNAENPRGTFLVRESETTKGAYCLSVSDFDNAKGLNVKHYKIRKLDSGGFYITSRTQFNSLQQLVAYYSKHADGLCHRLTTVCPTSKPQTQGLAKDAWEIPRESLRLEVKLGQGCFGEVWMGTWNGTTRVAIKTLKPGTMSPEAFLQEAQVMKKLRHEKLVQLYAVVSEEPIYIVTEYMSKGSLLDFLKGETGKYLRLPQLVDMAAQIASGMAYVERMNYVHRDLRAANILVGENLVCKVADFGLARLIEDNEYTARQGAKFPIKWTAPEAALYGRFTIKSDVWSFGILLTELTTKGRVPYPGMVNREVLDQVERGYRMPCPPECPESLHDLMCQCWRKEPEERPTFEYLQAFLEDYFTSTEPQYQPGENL

With CC(=O)c1cccc(Nc2nc(-c3sc(NC(=O)OC(C)(C)C)nc3C)cs2)c1 the Activity [1] was 64%, the Activity [2] was 69% and the Activity [3] was 32%. It also gave an Activity [4] of 70%, a selectivity ratio [5] of 29.7 and an EC50 (rhinovirus B14) greater than 232 µM. It also gave a CC50 [6] of 101 µM, an Activity [7] of 25% and an Activity [8] of 57%. For the same molecule, the EC50 (Enterovirus A71 [9]) was less than 1.39 µM, the Activity [10] was “Active” and the EC50 (Enterovirus A71 [11]) was 0.97 µM. It also gave an Activity [12] of 59%, an EC50 (Enterovirus A71 [13]) of 1.42 µM and an EC50 (Poliovirus 1) of 13.3 µM. The EC50 (Enterovirus A71 [14]) was 3.58 µM, the Activity [15] was 88% and the Activity [16] was 62%. For the same molecule, the IC50 [17] was 4.67 µM, the Activity [18] was 100% and the Activity [19] was 49%. For the same molecule, the EC50 (Echovirus E11) was 2.93 µM.
